An excerpt weighted towards active compounds, which were near 0.77% of everything screened.
ABCG2 block = human ABCG2 inhibition, ABCB1 as counter-screen | Q9UNQ0 | IgMXP3 cells, JC-1 efflux, flow cytometry | inhibition, % at 6.6 µM | 190,000 tested, 0.1% active | AID 1325;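 active = inhibition above 80%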
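Test system: IgMXP3 cells (ABCG2) mixed with DDAO far-red-labelled CCRF-Adr cells (ABCB1). Reagent: JC-1 transporter substrate. Compound dosing: single test compound dose, 6.6 µM final. Times: 10 min compound exposure, 25 °C. Detection: flow cytometry of retained JC-1 fluorescence. Read-out basis: efflux inhibition in percent versus controls. Controls: nicardipine and DMSO wells.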
ABCB1 inh = human ABCB1 inhibition, ABCG2 as counter-screen; 190,000 tested, 0.067% active; inhibition, % at 6.6 µM; AID 1326; CCRF-Adr cells, JC-1 efflux, flow cytometry; P08183; in the data active = inhibition above about 40%;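 note: higher value means more JC-1 retained so stronger ABCB1 efflux block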
PERK inh = inhibitors of human PERK kinase. inhibition, % at 5.6 µM. 220,000 tested, 0.17% active. CHO PERK-DD fusion, SEAP luminescence translation reporter. AID 1416. Q9NZJ5;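 active = inhibition above the mean inhibition of all tested compounds plus 3 SD, set separately per screening campaign, cut at about 2.9% in these data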;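 note: PERK kinase domain activated by AP20187 dimerizer at 100 nM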
Furin inh = blocks human furin protease activity | P09958 | purified furin, fluorogenic substrate cleavage | inhibition, % at 20 µM or 30 µM | 220,000 tested, 0.061% active | AID 463115; in the data active = inhibition above about 25%
Efa HMGR inh = E. faecalis class II HMG-CoA reductase inhibition; purified E. faecalis HMGR, NADPH absorbance 340 nm kinetic; inhibition, % at 10 µM; 190,000 tested, 0.41% active;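 active = inhibition above a set limit, the median over all tested compounds plus 3 SD, cut at about 9.5% in these data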;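 note: enzyme runs in reverse so mevalonate oxidation gives rising NADPH absorbance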
Rad51 HR inh = blocks human Rad51 in homologous recombination; Q06609; hRad51 DNA strand exchange, fluorescence dequenching; inhibition, % at 10 µM; 200,000 tested, 0.085% active;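 active = inhibition above 40% at the single screening dose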
Target sequence (Q06609 whole entry, looked up): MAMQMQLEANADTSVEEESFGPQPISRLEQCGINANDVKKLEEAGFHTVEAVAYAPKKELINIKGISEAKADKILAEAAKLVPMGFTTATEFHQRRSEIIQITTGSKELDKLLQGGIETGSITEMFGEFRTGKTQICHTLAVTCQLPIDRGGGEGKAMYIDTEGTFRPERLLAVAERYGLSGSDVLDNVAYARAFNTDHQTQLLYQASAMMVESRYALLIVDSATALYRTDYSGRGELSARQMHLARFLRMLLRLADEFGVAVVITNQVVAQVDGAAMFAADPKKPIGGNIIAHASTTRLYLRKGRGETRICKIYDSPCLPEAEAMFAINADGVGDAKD
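System: hRad51 filaments on single-stranded DNA; reagent: Fluorescein- and BHQ1-tagged 47-mer duplex; compound dosing: one concentration, 10 µM final; timing: filaments 15 min 37 °C, then compound 30 min; measured by: fluorescein emission 520 nm, excitation 485 nm; benchmarks: per-plate controls and blanks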
Each line names hits and unclear results; the compound was inactive in the other large screens.

COC1(OC)N=C(NC(=O)Nc2ccccc2)C2(C#N)C(c3ccccc3)C12C#N (stereo not given)	Efa HMGR inh 14
COCCn1c(C)cc(C(=O)COc2ccc(C)nc2[N+](=O)[O-])c1C	Efa HMGR inh 13 (no result: Rad51 HR inh)
O=C(C1CCC(Cn2c(=S)[nH]c3ccccc3c2=O)CC1)N1CCN(c2ccccc2)CC1 (stereo not given)	none (no result: ABCG2 block, ABCB1 inh, Efa HMGR inh)
COc1ccc(-c2cc(C#N)nc(Cl)n2)cc1	none (no result: ABCG2 block, ABCB1 inh, Efa HMGR inh)
CCN1CCCc2cc(CN(CCN3CCOCC3)C(=S)Nc3ccccc3C)ccc21	Efa HMGR inh 10
O=C(O)CCC(=O)NC(c1ccccc1)c1ccccc1	Efa HMGR inh 14
NC(=O)c1ccc2c(c1)S(=O)(=O)c1ccccc1C2=O	none (no result: ABCG2 block, ABCB1 inh, Efa HMGR inh)
CCS(=O)(=O)n1nc(-c2ccco2)nc1N	Efa HMGR inh 10
CC(Sc1cccc[n+]1[O-])C(=O)Nc1cccc([N+](=O)[O-])c1 (stereo not given)	none
CC1CN(c2nc3ccccn3c(=O)c2/C=C(\C#N)S(=O)(=O)c2ccccc2)CC(C)O1 (stereo not given)	Furin inh 31.1
O=C(/C=C/c1cccc([N+](=O)[O-])c1)Nc1cccc(NC(=O)c2ccco2)c1	none
CCC(C)Cn1c(S(=O)(=O)O)nc2ccccc21 (stereo not given)	none
CCOc1ccc(/C(O)=C2/C(=O)C(=O)N(CC3CCCO3)C2c2ccco2)cc1 (stereo not given)	Efa HMGR inh 29
CCN(CC)c1ccc(-c2n[nH]c(=S)n2-c2ccccc2)cc1	none
COc1ccc(Cc2n[nH]c(=S)n(N)c2=O)cc1	none (no result: Rad51 HR inh)
COc1ccc(-n2c(=O)c3c4c(sc3n(CC(N)=O)c2=O)CCCCC4)cc1	none (no result: ABCG2 block, ABCB1 inh, Efa HMGR inh)
CN(C)c1ccc(/C=N/NC(=O)c2ccn(C)n2)cc1	PERK inh 3.0 (no result: ABCG2 block, ABCB1 inh, Efa HMGR inh)
Cc1c2cnn(-c3ccccc3)c(=O)c2c(C)n1CCCC(=O)NCCN1CCN(C)CC1	PERK inh 3.7 (no result: ABCG2 block, ABCB1 inh, Efa HMGR inh)
O=C(OCCCN1CCOCC1)c1ccc(O)c(O)c1	PERK inh 3.4 (no result: ABCG2 block, ABCB1 inh, Efa HMGR inh, Rad51 HR inh)
O=S(=O)(Nc1ccncc1Cl)c1ccc2ccccc2c1	none
CCn1cc(/C=N\NC(=O)c2ccccc2Cl)cn1	none
Cc1cc(C)cc(NC(=O)C(=S)NCc2ccccc2)c1	PERK inh 2.9 (no result: Rad51 HR inh)
CSc1ncccc1C(=O)Nc1ccc(F)c(F)c1F	none
CC(=O)CC1=NC(C)(C)Cc2ccccc21	Efa HMGR inh 12
COc1ccc(N2CCN(CC(=O)NC(=O)NC(C)(C)C)CC2)cc1	none
CC(C)CC1=NN2C(=N)/C(=C\c3coc4ccccc4c3=O)C(=O)N=C2S1	none
CCOc1ccc(S(=O)(=O)N(C)CCO)cc1-c1nc2c(C(C)(C)C)nn(C)c2c(=O)[nH]1	Efa HMGR inh 24.9 (no result: Rad51 HR inh)
Cc1cc(C)c(C#N)c(Oc2ccc(O)cc2)n1	none
Cn1c(SCC(=O)Nc2ccc(NC(=O)c3cccs3)cc2)nnc1-c1ccncc1	Efa HMGR inh 11
CSCCC(NC(=O)c1ccccc1)C(=O)O (stereo not given)	none
COc1cc(NC(=O)c2ccccc2)c(OC)cc1Cl	Furin inh 27.0
O=C(NC1=NCCS1)c1cccc(N2C(=O)c3ccccc3C2=O)c1	Rad51 HR inh 41
COc1ccc(C(=O)NCCc2nnc(SCC(=O)Nc3ccccc3F)n2C)cc1	none
CC1N(C)c2cc(NC(=O)c3cccs3)c(P(=O)(Nc3ccc([N+](=O)[O-])cc3)N3CCOCC3)cc2C1(C)C (stereo not given)	none
O=C(O)/C=C/c1cn(Cc2ccccc2)nc1-c1ccccc1	Rad51 HR inh 44.4
COc1ccc2c3c1OC1CC(O)C=CC31CCN(C)C2 (stereo not given)	PERK inh 3.1 (no result: ABCG2 block, ABCB1 inh, Efa HMGR inh)
Cc1cc(N2CCOCC2)nc(SCC(=O)OCc2ccccc2)n1	Efa HMGR inh 11 (no result: Rad51 HR inh)
Cc1csc2c(=O)sc(NC(=O)c3ccc(F)cc3)nc12	PERK inh 5.2 (no result: ABCG2 block, ABCB1 inh, Efa HMGR inh)
COc1ccc(-n2nnnc2SCC(=O)c2ccc3c(c2)OCCO3)c(OC)c1	PERK inh 4.0 (no result: Rad51 HR inh)
C=CCc1ccc2oc(C(=O)OCC)cc(=O)c2c1O	none (no result: ABCG2 block, ABCB1 inh, Efa HMGR inh)
O=C(CCC1CCCCC1)NNC(=O)c1cnccn1	none

High-throughput results deposited in PubChem BioAssay by several laboratories.
